Source: PubChem (several laboratories)
A selection: hits, their analogues and other compounds. The true share with any hit is near 0.84%.
MT1-MMP act inh – blockers of MT1-MMP proenzyme processing, primary screen, HT1080 RFP-PRO-GFP cells, GFP/RFP fluorescence. Matrix metalloproteinase-14 (Homo sapiens), P50281. GFP/RFP ratio fluorescence, overnight; percent of plate control window, DMSO zero. GFP/RFP ratio change, % at 20 µM. 360,000 tested, 0.061% active. AID 651647, 2012;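 active means GFP/RFP ratio change of at least 30% with cell ATP level not reduced by more than half and red fluorescence within 50% of control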
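system = RFP-PRO-GFP reporter HT1080 cells | dosing = 20 µM single dose, 1% DMSO | timing = overnight cell settling, then overnight compound exposure, 37 °C, 5% CO2 | read-out basis = GFP/RFP fluorescence ratio | controls = DMSO and RFP-L50D-GFP cell wells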
DDE Tn6 FP inh – inhibitors of Tn6 peptide binding to fibrin DD(E), primary screen, biochemical, fluorescence polarization, human fibrin, Tn6 probe. Fibrinogen beta chain (Homo sapiens), P02675. Fibrin DD(E) TRITC-Tn6 fluorescence polarization displacement. inhibition, % at 8.3 µM. 370,000 tested, 0.21% active;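 active means inhibition above a per-campaign cutoff: mean of compounds within control limits plus 3 SD, cut at about 15% in these data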;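 further: 0% = median of all compound wells on the plate and 100% = blocking peptide control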
Target sequence (P02675 whole entry, looked up): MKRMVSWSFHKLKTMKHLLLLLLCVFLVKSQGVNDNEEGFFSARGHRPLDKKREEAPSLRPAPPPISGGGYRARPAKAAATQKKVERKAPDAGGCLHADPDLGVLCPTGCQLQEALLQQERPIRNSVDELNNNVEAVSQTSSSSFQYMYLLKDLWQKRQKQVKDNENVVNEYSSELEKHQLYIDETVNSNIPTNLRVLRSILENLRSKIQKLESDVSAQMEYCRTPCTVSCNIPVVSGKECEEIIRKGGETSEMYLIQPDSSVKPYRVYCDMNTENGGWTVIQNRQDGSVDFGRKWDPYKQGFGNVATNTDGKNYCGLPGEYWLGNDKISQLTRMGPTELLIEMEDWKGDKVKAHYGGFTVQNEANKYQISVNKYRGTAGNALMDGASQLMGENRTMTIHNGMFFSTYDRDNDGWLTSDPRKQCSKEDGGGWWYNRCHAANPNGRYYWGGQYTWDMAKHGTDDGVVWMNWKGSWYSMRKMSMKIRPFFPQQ
SKN-1 inh – suppressors of acrylamide-induced Pgst-4::GFP reporter in worms, primary screen, SKN-1 inhibitor project, whole organism, uHTS, GFP/RFP fluorescence ratio, strain VP596; C. elegans VP596 Pgst-4::GFP/RFP ratio, 24 h; 360,000 tested, 0.49% active; inhibition, % at 21.8 µM; AID 624304, 2012;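 active means interference check ratio from 0.5 to 1.5 plus GFP to RFP signal ratio inhibition reaching or exceeding a fixed threshold, cut at about 30% in these data, passing the limit was not always enough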
DDE Tn7 FP inh – inhibitors of Tn7 peptide binding to fibrin DD(E), primary screen, biochemical, fluorescence polarization, human fibrin, Tn7 probe; Fibrinogen beta chain (Homo sapiens), P02675; FP displacement of FITC-Tn7 peptide from fibrin DD(E); 0% = median of compound wells per plate; inhibition, % at 8.3 µM; 370,000 tested, 0.13% active;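 active means inhibition above the mean of compounds falling within the control limits plus 3 SD of them, cut at about 14% in these data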;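 further: 0% = plate median of compound wells and 100% = 10 µM Aha-Tn7 peptide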
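Assay system: human fibrin DD(E) protein / Input: 2 µM fibrin DD(E) / Benchmarks: high control of 10 µM Aha-Tn7 peptide / Measured by: fluorescence polarization of the labelled Tn7 tracer / Medium: Tris buffer with calcium and detergent, pH 7.8 / Timing: 10 min compound pre-incubation, 3 h probe incubation at room temperature / Repeats: one replicate per compound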
An asterisk follows results filed as active; / = no result given.

SMILES | MT1-MMP act inh | DDE Tn6 FP inh | SKN-1 inh | DDE Tn7 FP inh
Fc1ccc(-c2nnc(Cc3ccc(Cl)cc3)o2)cc1 | 4 | -9 | 44* | -1
COc1cc(NC(=O)c2ccc(-c3cccnc3)c3ccoc23)cc(OC)c1OC | 3 | -8 | -8 | 3
CCOC(=O)Nc1cccc2c1-c1ccc([N+](=O)[O-])cc1C2=O | -4 | 3 | 40* | 4
O=C(CN1CCN(S(=O)(=O)c2ccccc2)CC1)NC(=O)NCc1ccco1 | 1 | -2 | -7 | -6
COCCCn1cnc2c(c1=O)c1nc3ccccc3nc1n2CCc1ccccc1 | 7 | -11 | 36* | 0
O=C(NCc1ccc(Cl)cc1)C1CCC(CNc2c(N3CCCC3)c(=O)c2=O)CC1 (stereo not given) | -5 | 7 | -4 | 6
CC(C)(C)S(=O)N1Cc2cc(=O)n(Cc3ccccc3)c(CCO)c2[C@H]1CCO (stereo not given in full) | -2 | 3 | -3 | -2
Cc1ccc(-n2nc3c(=O)n(CCCC(=O)N4CCC(C(N)=O)CC4)nc(C)c3c2C)cc1 | 2 | -3 | 11 | -6
COC1=C[C@H](C(=O)NC2CCN(Cc3ccccc3)CC2)[C@H](C)[C@@H](c2ccccc2)CC1=O | / | 4 | / | 6
Clc1ccc(N2CCN(/N=C/c3ccncc3)CC2)cc1 | 6 | 2 | 62* | -4
CC1(Cc2ccc(Cl)cc2)C(=O)Nc2ccc(-c3cccnc3)cc21 (stereo not given) | -20 | 2 | 39* | 2
N/C(=N\OC(=O)c1ccc(Cl)cc1Cl)c1ccccc1 | -8 | 2 | 56* | 3
CC1CCCCC1NC(=O)C1CCCN(S(=O)(=O)c2ccc(-n3cnnn3)cc2)C1 (stereo not given) | 0 | 5 | -3 | 5
Cc1ccc(-c2c(C#N)c(N)n(-c3ccccc3)c(=O)c2C#N)cc1 | 0 | 3 | 3 | -8
O=C(O)c1ccccc1C(=O)Nc1ccc(Oc2ccccc2)cc1 | 0 | -1 | 8 | 4
O=C(CCn1c(=O)[nH]c2ccsc2c1=O)N1CCN(c2ccc([N+](=O)[O-])cc2)CC1 | 1 | -2 | 14 | 2
Cc1cccc(C(=O)OCC(=O)NC(C)CCc2ccccc2)c1O (stereo not given) | -3 | -3 | 6 | 1
Clc1ccc(-c2nnsc2SCc2ccccc2)cc1 | 5 | 1 | 36* | 5
Fc1ccc(Cn2nnc(-c3ccc(CN4CCOCC4)cc3)n2)cc1 | 0 | -10 | 36* | -11
C=CCN(C)CC#Cc1ccc(OC)cc1 | / | -2 | / | 4
Fc1ccc(-c2csc(-c3ccncc3)n2)cc1 | -5 | -7 | 70* | 0
CN(CC(=O)Nc1sccc1C(N)=O)S(=O)(=O)c1ccc(Cl)cc1 | 1 | -11 | -5 | -2
COc1cccc(C2=NN(C(C)=O)C(c3cccs3)C2)c1 (stereo not given) | 0 | 3 | 36* | 0
COc1ccccc1C1C(C(=O)NCc2ccccc2)=C(C)Nc2ncnn21 (stereo not given) | 7 | -1 | 47* | 4
C=C(C)CN=CC1(C)CCC(C)=CO1 (stereo not given) | -5 | 2 | 1 | 5
SMILES | MT1-MMP act inh | DDE Tn6 FP inh | SKN-1 inh | DDE Tn7 FP inh
CCOc1ccc(NC(=O)C2CCCN(S(=O)(=O)c3c(C)n[nH]c3C)C2)cc1 (stereo not given) | -1 | -5 | 23 | 2
COc1ccc(/C=C/C(=O)c2nc3ccccc3n2CC(=O)c2ccc(OC)cc2)cc1 | -2 | -7 | 44* | -16
CN1C(=O)c2cccc3c(Cl)ccc(c23)C1=O | -27 | -3 | 17 | 2
Cc1ccc(-c2[nH]ncc2/C=C(\C#N)C(=O)NC2CCCCC2)cc1 | -10 | -2 | 59* | 0
N#CC1=C(SCC(=O)Nc2nccs2)NC(=O)CC1c1ccccc1 (stereo not given) | -4 | 8 | 4 | -1
O=C(CCN1CCCCCC1)Nc1ccccc1F | 2 | 3 | 49* | 4
Cc1ccc(C(=O)N(C)CC(=O)Nc2ccc(N3CCOCC3)cc2)s1 | -1 | 0 | 35* | 3
CCc1nc2c(OCc3ccc(C(F)(F)F)cc3)cccn2c1N(C)C(C)=O | -1 | -3 | 4 | -1
COc1cccc(CNC(C)C(=O)Nc2ccc3c(c2)OCCO3)c1 (stereo not given) | -2 | -3 | -8 | -7
COc1cccc(C(c2sc3ncnn3c2O)N2CC(C)OC(C)C2)c1 (stereo not given) | -2 | -3 | 35* | 9
